Measurements as given in publication PMC2638640 (Toxicological Sciences, 2008).

Key:
[1] = Rate constants for reaction of type 2 alkenes with cysteine sulfhydryl groups; format: physicochemical; conditions: second-order rate of reaction with L-cysteine at pH 7.4
Method in brief: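 L-Cysteine was incubated with molar excess of test alkene at pH 7.4 or 8.8, with remaining sulfhydryl measured over time by DTNB absorbance. Pseudo-first-order constants (k1) came from these plots, then second-order constants (k2). Thiolate-corrected constants via log(k k2) = log k2 + pKa – pH, taking sulfhydryl pKa 8.5; n = 4–6 at pH 7.4.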

[2] = system: ^3H-DA transport in striatal synaptic vesicles; assay: Inhibition of vesicular ^3H-DA transport; format: biochemical, rat; conditions: nonconjugated analogs, data not shown
Method in brief: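 Rat striatal synaptic vesicles (P5 pellet after osmotic shock of crude synaptosomes), 3 μg protein, were exposed 15 min to graded concentrations of test compound or assay buffer. They were then incubated 3 min at 30°C with Mg2+-ATP (2mM) and 0.30μM 3H-DA. Reaction stopped with cold buffer, followed by rapid filtration and scintillation counting. Nonspecific uptake: 4°C without Mg2+-ATP. IC50 (95% CI) by nonlinear regression; n = 3–5.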

[3] = system: total free sulfhydryl content in synaptosomes; assay: Loss of free sulfhydryl groups in synaptosomes; format: biochemical, rat; conditions: nonconjugated analogs, striatal synaptosomes
Method in brief: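 Rat striatal synaptosomes (200 μg protein) were incubated 15 min with graded concentrations of test compound or control buffer, then solubilized in 1% SDS. DTNB (3mM) added; after 5 min equilibration at 25°C, absorbance read at 412 nm against a no-DTNB blank. Free thiol calculated from the extinction coefficient 1.36 × 10^4/M/cm; n = 4–6.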

[4] = system: membrane ^3H-DA transport in striatal synaptosomes; assay: Inhibition of synaptosomal membrane ^3H-DA transport; format: biochemical, rat; conditions: for effect on synaptosomal uptake: nonconjugated analogs, striatal synaptosomes; for effect of nucleophile on in vitro neurotoxicity of HNE: nucleophile 500μM, HNE-exposed striatal synaptosomes
Method in brief: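 Striatal synaptosomes from adult male Sprague-Dawley rats (Percoll gradient, 15%/23% interface), 10 μg protein, were exposed 15 min at 30°C to graded concentrations of test compound or Krebs-HEPES buffer. Samples were washed, filter-trapped and superfused 3 min with 0.30μM 3H-DA. Uptake measured ± Na+ (choline substitution), by scintillation. IC50 (95% CI) by nonlinear regression; n = 4–6.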

[5] = ref Doorn and Petersen, 2002, 2003; cited from earlier work

C=CC=O [Acrolein, acrolein]
Log k2 (pH = 7.4) [1]: 2.596

C=CCO [Allyl alcohol, allyl alcohol]
effect on vesicular uptake [2]: did not affect vesicular uptake
effect on synaptosomal sulfhydryl content [3]: did not affect
effect on synaptosomal uptake [4]: did not affect

CCCCCC(O)C=CC=O (stereo not drawn) [HNE, 4-Hydroxy-2-nonenal]
second-order rate constant k2 (mean ± SD), Cys toward HNE [5]: 1.33 ± 0.083 M^∧(−1)s^∧(−1)
second-order rate constant k2 (mean ± SD), His toward HNE [5]: 2.14 ± 0.312 × 10^−3 M^∧(−1)s^∧(−1)
second-order rate constant k2 (mean ± SD), Lys toward HNE [5]: 1.33 ± 0.050 × 10^−3 M^∧(−1)s^∧(−1)
Log k2 (pH = 7.4) [1]: 0.938

C=CC(C)=O [MVK, methyl vinyl ketone]
Log k2 (pH = 7.4) [1]: 2.048

CC(=O)N[C@@H](CS)C(=O)O [NAC, N-acetyl-L-cysteine]
effect of nucleophile on in vitro neurotoxicity of HNE [4]: significantly reduced HNE neurotoxicity

CC(=O)N[C@@H](CCCCN)C(=O)O [NAL, N-acetyl-L-lysine]
effect of nucleophile on in vitro neurotoxicity of HNE [4]: neither NAL nor carnosine affected the in vitro neurotoxicity of HNE

CCC=O [Propanal, propanal]
effect on vesicular uptake [2]: did not affect vesicular uptake
effect on synaptosomal sulfhydryl content [3]: did not affect
effect on synaptosomal uptake [4]: did not affect

NCCC(=O)N[C@@H](Cc1cnc[nH]1)C(=O)O [carnosine, β-alanyl-L-histidine]
effect of nucleophile on in vitro neurotoxicity of HNE [4]: neither NAL nor carnosine affected the in vitro neurotoxicity of HNE
